Measurements collected from several papers.
Protocols differ between the studies behind these lines.
CA9: Carbonic anhydrase 9 (CA9, Homo sapiens, UniProt Q16790)
PADI4: Protein-arginine deiminase type-4 (PADI4, Homo sapiens, UniProt Q9UM07)
HRH1: Histamine H1 receptor (HRH1, Homo sapiens, UniProt P35367)
MAOB: Amine oxidase [flavin-containing] B (MAOB, Homo sapiens, UniProt P27338)
PKN1: Serine/threonine-protein kinase N1 (PKN1, Homo sapiens, UniProt Q16512)
GRM1: Metabotropic glutamate receptor 1 (GRM1, Homo sapiens, UniProt Q13255)

CCC(=O)NCC[C@@H]1CCc2cc(O)c3c(c21)CCO3 — Km (Sulfotransferase 1A1 (SULT1A1, Homo sapiens, UniProt P50225); enzyme activity, substrate; pH 7): 19.2 µM
N#CC1CSc2[nH]c(=O)sc2C1c1cn(-c2ccccc2)nc1-c1ccc(Br)cc1 (centres unmarked) — inhibition (CA9; enzyme activity, inhibitor; 10 µM): 88.5%
N=C(CF)NCCC[C@H](NC(=O)c1ccc(-c2ccccc2)cc1)c1nn[nH]n1 — kinact/KI (PADI4; enzyme activity, inhibitor): 3.5 M⁻¹ s⁻¹
CN1CCC(=C2c3ccccc3CCc3ccccc32)CC1 — kon (HRH1; binding): 1.33e+06 M⁻¹ s⁻¹
O=C(Nc1ccc([N+](=O)[O-])cc1C(F)(F)F)c1cc(Cl)ccc1O — inhibition (MAOB; enzyme activity, inhibitor; 1 µM, 20 min): 30%
CCOC(=O)C1CSc2[nH]c(=O)sc2C1c1cn(-c2ccccc2)nc1-c1ccc(Br)cc1 (centres unmarked) — inhibition (CA9; enzyme activity, inhibitor; 10 µM): 80.5%
C[C@@H]1CN(CC(=O)Nc2ccc3c(c2)Cc2cccc(-c4cc(=O)cc(N5CCOCC5)o4)c2S3)C[C@H](C)O1 — activity vs control (PKN1; enzyme activity, inhibitor; 1 µM): 79%
O=C(Nc1ccc(N2C(=O)c3ccccc3C2=O)c(Cl)c1)c1ncccc1Cl — Emax (GRM1; calcium signal, positive allosteric modulator; T-REx-293): 102%
CC(C)(C)n1nnc([C@H](CCCNC(=N)CCl)NC(=O)c2ccccc2C(=O)O)n1 — kinact/KI (PADI4; enzyme activity, inhibitor): 423 M⁻¹ s⁻¹
COc1cc(NC(C)=O)c(Cl)cc1C(=O)Nc1nccs1 — inhibition (Beta-1 adrenergic receptor (ADRB1, Homo sapiens, UniProt P08588); cell-free assay; 10 µM): 2.5%
Cc1c(Cn2c(C)nc3c(C(=O)O)cc(N4CCOCC4)cc32)cccc1C(F)(F)F — activity vs control (PKN1; enzyme activity, inhibitor; 1 µM): 88%
N=C(CCl)NCCC[C@H](NC(=O)c1ccc(-c2ccccc2)cc1)c1nn[nH]n1 — kinact/KI (PADI4; enzyme activity, inhibitor): 398 M⁻¹ s⁻¹
O=C(Nc1ccccc1)c1cc(Cl)ccc1O — inhibition (MAOB; enzyme activity, inhibitor; 1 µM, 20 min): 44%
C=CCn1c(=O)c2cnc(Nc3ccc(N4CCN(C)CC4)cc3)nc2n1-c1cccc(C(C)(C)O)n1 — activity vs control (PKN1; enzyme activity, inhibitor; 1 µM): 60%
O=C(Nc1ccccn1)c1ccc(Cl)cc1 — inhibition (MAOB; enzyme activity, inhibitor; 1 µM, 20 min): 11%
CN1CCN(C2c3ccccc3C=Cc3ccccc32)CC1 — kon (HRH1; binding): 117000 M⁻¹ s⁻¹
Cc1cccnc1C(=O)Nc1ccc(N2C(=O)c3ccccc3C2=O)c(Cl)c1 — Emax (GRM1; calcium signal, positive allosteric modulator; T-REx-293): 91%
CCOC(=O)C1CSc2[nH]c(=O)sc2C1c1cn(-c2ccccc2)nc1-c1ccc(C)cc1 (centres unmarked) — inhibition (CA9; enzyme activity, inhibitor; 10 µM): 76.9%
CC(C)(C)n1nnc([C@H](CCCNC(=N)CF)NC(=O)c2ccccc2)n1 — kinact/KI (PADI4; enzyme activity, inhibitor): 4.33 M⁻¹ s⁻¹
O=C1NC(=S)C(=Cc2cn(-c3ccccc3)nc2-c2ccc(Br)cc2)S1 — inhibition (CA9; enzyme activity, inhibitor; 0.1 µM): 33.5%
Cc1ccc(C(=O)Nc2ccc([N+](=O)[O-])cc2C(F)(F)F)cc1 — inhibition (MAOB; enzyme activity, inhibitor; 1 µM, 20 min): 69%
CN1CCC(C2c3ccccc3C=Cc3ccccc32)CC1 — kon (HRH1; binding): 667000 M⁻¹ s⁻¹
CC(C)(C)n1nnc([C@H](CCCNC(=N)CF)NC(=O)c2ccccc2C(=O)O)n1 — kinact/KI (PADI4; enzyme activity, inhibitor): 432 M⁻¹ s⁻¹
COc1cc2ncn(-c3cc(OCc4ccccc4C(F)(F)F)c(C(N)=O)s3)c2cc1OC — activity vs control (PKN1; enzyme activity, inhibitor; 1 µM): 56%
Nc1ncnc2c1ncn2[C@@H]1O[C@H](COP(=O)(O)OP(=O)(O)O)[C@@H](O)[C@H]1O — ΔTm (Katanin p60 ATPase-containing subunit A1 (Homo sapiens, UniProt O75449, D210C); thermal stability, DSF; 1 mM): 4.5 to 4.8 °C
O=C(Nc1ccccc1)c1ccccc1O — inhibition (MAOB; enzyme activity, inhibitor; 1 µM, 20 min): 5%
CN1CCN(C2c3ccccc3CCc3ccccc32)CC1 — kon (HRH1; binding): 567000 M⁻¹ s⁻¹
CCOC(=O)C1CSc2[nH]c(=O)sc2C1c1cn(-c2ccccc2)nc1-c1ccccc1 (centres unmarked) — inhibition (CA9; enzyme activity, inhibitor; 0.1 µM): 29%
O=C(Nc1ccc(C(F)(F)F)cc1)c1cc2ccccc2cc1O — inhibition (MAOB; enzyme activity, inhibitor; 1 µM, 20 min): 67%
COc1cc(N2CCOCC2)ccc1NC(=O)c1csc(-c2cccnc2)n1 — activity vs control (PKN1; enzyme activity, inhibitor; 1 µM): 87%
CN(C)CCOC1c2ccccc2CCc2ccccc21 — koff (HRH1; binding): 0.00215 s⁻¹
O=C(c1ccc(Cl)cc1)N(Cc1ccccc1)C1CCCCC1 — inhibition (Endothelin receptor type B (EDNRB, Homo sapiens, UniProt P24530); cell-free assay; 10 µM): 3.4%
N=C(N)NCCC[C@H](NC(=O)[C@H](Cc1ccccc1)NC(=O)[C@@H](N)Cc1c[nH]cn1)C(=O)N[C@@H](Cc1c[nH]c2ccccc12)C(=O)O — Emax (Melanocortin receptor 5 (Mus musculus, UniProt P41149); cAMP, agonist; HEK293): 85%
CCOC(=O)C1CSc2[nH]c(=O)sc2C1c1cn(-c2ccccc2)nc1-c1ccc(OC)cc1 (centres unmarked) — inhibition (CA9; enzyme activity, inhibitor; 10 nM): 21.5%
S=C(NCc1ccc2c(c1)OCO2)N1CCN(c2ncnc3c2oc2ccccc23)CC1 — activity vs control (PKN1; enzyme activity, inhibitor; 1 µM): 98%
O=[N+]([O-])c1ccc(O[C@H]2O[C@H](CO)[C@@H](O)[C@H](O)[C@@H]2O)cc1 — Km (Beta-mannosidase (Bacteroides thetaiotaomicron, UniProt Q8AAK6); enzyme activity, substrate, absorbance; pH 5.6): 390 µM
CN1CCC(C2c3ccccc3CCc3ccccc32)CC1 — koff (HRH1; binding): 0.000475 s⁻¹
Cc1ccc(-c2nn(-c3ccccc3)cc2C2c3sc(=O)[nH]c3SC3C(=O)N(c4ccccc4)C(=O)C32)cc1 (centres unmarked) — inhibition (CA9; enzyme activity, inhibitor; 0.1 µM): 39%
CN1CCC(=C(c2ccccc2)c2ccccc2)CC1 — kon (HRH1; binding): 2e+06 M⁻¹ s⁻¹
COc1cc([N+](=O)[O-])ccc1NC(=O)c1ccccc1O — inhibition (MAOB; enzyme activity, inhibitor; 1 µM, 20 min): 7%
COc1cc2ncnc(Nc3ccc(F)c(Cl)c3)c2cc1NC(=O)/C=C/CN1CCCCC1 — activity vs control (PKN1; enzyme activity, inhibitor; 1 µM): 87%
O=C(Nc1ccc([N+](=O)[O-])cc1Cl)c1ccc(Cl)cc1 — inhibition (MAOB; enzyme activity, inhibitor; 1 µM, 20 min): 25%
CO[C@H]1C[C@@H]2CC[C@@H](C)[C@@](O)(O2)C(=O)C(=O)N2CCCC[C@H]2C(=O)O[C@H]([C@H](C)C[C@@H]2CC[C@@H](OP(C)(C)=O)[C@H](OC)C2)CC(=O)[C@H](C)/C=C(\C)[C@@H](O)[C@@H](OC)C(=O)[C@H](C)C[C@H](C)/C=C/C=C/C=C/1C — activity vs control (PKN1; enzyme activity, inhibitor; 1 µM): 104%
CC(C)(C)n1nnc([C@H](CCCNC(=N)CCl)NC(=O)c2ccccc2)n1 — kinact/KI (PADI4; enzyme activity, inhibitor): 11.8 M⁻¹ s⁻¹
